# Paper PMC5915676 (Cell chemical biology, 2016)
# Positions count from the first letter of the chain named. Entries after “also recorded” stand apart in the source; their conditions may differ. Like-named read-outs stand apart in the source and are kept apart here.
# How the values were obtained:
# [1] = system: SKOV3 GFP KO control cells; test: 6-day proliferation assay; assay type: cell-based, human; conditions: 50 μM PKUMDL-WQ-2201, 6 days
# In short: (§1)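 SKOV3 control (sgRNA against GFP) and PHGDH knockout cells were used. Knockout was made by lentiCRISPR with an exon 8 sgRNA, puromycin selection and single-cell clones, and was western-validated. Cells were grown in RPMI-1640 with 10% FBS and plated at 10,000 cells/well in triplicate. After 24 h they received DMSO or compound, and viable cells were counted daily for 6 days by trypan-blue exclusion on a hemocytometer. Data are mean ± SEM, n=3 biological replicates, two-tailed Student's t-test.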
# [2] = system: SKOV3 PHGDH KO cells; test: 6-day proliferation assay; assay type: cell-based, human; conditions: 50 μM PKUMDL-WQ-2201, 6 days
# In short: as §1
# [3] = system: MCF-7 cells; test: MTT cell viability assay; assay type: cell-based, human; conditions: read-out: EC50 (cell viability), MCF-7, 72 h
# [4] = molecular target: T1, PHGDH mutant T56AK57A (Homo sapiens, UniProt O43175, K58A/T57A); test: PHGDH enzyme assay, mutant T56AK57A; assay type: biochemical; conditions: read-out: IC50, PHGDH enzyme inhibition
# T1 sequence (O43175 1-533 T57A/K58A): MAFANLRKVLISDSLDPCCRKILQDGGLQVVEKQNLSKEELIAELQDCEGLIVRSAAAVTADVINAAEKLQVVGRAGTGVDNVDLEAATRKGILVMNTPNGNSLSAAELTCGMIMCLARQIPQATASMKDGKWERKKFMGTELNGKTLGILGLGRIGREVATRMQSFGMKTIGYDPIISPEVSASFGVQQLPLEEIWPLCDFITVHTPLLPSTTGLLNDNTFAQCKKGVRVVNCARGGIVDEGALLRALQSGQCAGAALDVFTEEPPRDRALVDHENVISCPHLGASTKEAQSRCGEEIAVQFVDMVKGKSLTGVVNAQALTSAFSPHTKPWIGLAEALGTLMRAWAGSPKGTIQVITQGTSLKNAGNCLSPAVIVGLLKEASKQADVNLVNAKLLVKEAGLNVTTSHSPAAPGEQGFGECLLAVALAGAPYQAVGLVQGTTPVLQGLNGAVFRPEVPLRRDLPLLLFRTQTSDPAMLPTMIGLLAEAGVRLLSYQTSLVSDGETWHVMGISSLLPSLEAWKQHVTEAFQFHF
# In short: (§2)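 Point mutants were made by QuikChange site-directed mutagenesis of pET-21a(+) wild-type human PHGDH and sequence-verified. Each was expressed in E. coli and purified like the wild type, then assayed for activity and inhibition in the same PSAT1-coupled PHGDH assay.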
# [5] = molecular target: T2, PHGDH mutant T59A (Homo sapiens, UniProt O43175, T60A); test: PHGDH enzyme assay, mutant T59A; assay type: biochemical; conditions: read-out: IC50, PHGDH enzyme inhibition
# T2 sequence (O43175 1-533 T60A): T1 sequence (O43175 1-533 T57A/K58A) with A57T, A58K, T60A
# In short: as §2
# [6] = system: MDA-MB-231 xenografts; test: MDA-MB-231 xenograft mouse model; assay type: in vivo, NOD.CB17 Scid/J mice; conditions: 20 mg/kg/day IP
# [7] = system: serine biosynthesis pathway in SKOV3 GFP KO cells; test: U-13C-glucose stable isotope labeling, LC-HRMS; assay type: cell-based, human
# [8] = Body weight of xenograft mice during treatment; assay type: in vivo; conditions: over the course of the xenograft experiments
# [9] = molecular target: T3, PHGDH (Homo sapiens, UniProt O43175); test: PHGDH enzyme assay coupled with PSAT1 reaction; assay type: biochemical
# T3 sequence (O43175 1-533): T1 sequence (O43175 1-533 T57A/K58A) with A57T, A58K
# In short: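 Full-length human PHGDH and PSAT1 were His-purified from E. coli BL21(DE3) (pET21a(+)) by Ni-NTA then gel filtration. PHGDH activity was measured coupled to the upstream PSAT1 reaction. For cofactor competition, enzyme was preincubated 10 min at 25°C with NADH and compound, and Pser was added to start the reaction. For combinations, fixed first-compound levels (0–200 μM) were mixed with second-compound series (0–200 μM) and preincubated with enzyme.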
# [10] = system: MCF-10A cells; test: MTT cell viability assay; assay type: cell-based, human
# [11] = system: ZR-75-1 cells; test: MTT cell viability assay; assay type: cell-based, human; conditions: selectivity, PHGDH amplified vs non-dependent line
# [12] = system: HCC70 cells; test: MTT cell viability assay; assay type: cell-based, human; conditions: read-out: EC50, antitumor activity (cell viability), HCC70, 72 h
# [13] = system: MDA-MB-231 cells; test: MTT cell viability assay; assay type: cell-based, human; conditions: read-out: EC50 (cell viability), MDA-MB-231, 72 h
# [14] = system: panel of cancer cell lines along with one immortalized human breast epithelial cell line; test: MTT cell viability assay, cell line panel; assay type: cell-based
# [15] = system: MDA-MB-468 xenografts; test: MDA-MB-468 xenograft mouse model; assay type: in vivo, NOD.CB17 Scid/J mice; conditions: 20, 10 and 5 mg/kg/day IP, 30 days of drug delivery, vs vehicle
# [16] = system: MDA-MB-468 cells; test: MTT cell viability assay; assay type: cell-based, human; conditions: read-out: EC50, antitumor activity (cell viability), MDA-MB-468, 72 h
# [17] = system: MDA-MB-468 cells; conditions: 30 μM, ref Mullarky et al., 2016, cited from earlier work
# [18] = ref Mullarky et al., 2016; cited from earlier work
# [19] = 37 μM PKUMDL-WQ-2101, 291 μM PKUMDL-WQ-2201, 24 h treatment
molecule,measurement,setting,value
CCNC(=S)N/N=C/c1ccc(-c2ccc(C(=O)O)c(Cl)c2)o1 [PKUMDL-WQ-2201],cell growth,[1],suppressed
same,cell growth,[2],remained unaffected
same,EC50,[3],> 200 µM
same,IC50,[4],> 300 µM
same,IC50,[5],69 ± 40 µM
same,tumor growth,[6],neither PKUMDL-WQ-2101 nor PKUMDL-WQ-2201 affected tumor growth
same,"m+2, m+6 and m+7 glucose labeling in UTP and ATP",[7]; [19],decreases
same,m+2 glucose incorporation into glutathione,[7]; [19],decreases in m+2
same,reduction of glucose incorporation into serine and glycine,"[7]; about IC50 (37 μM PKUMDL-WQ-2101, 291 μM PKUMDL-WQ-2201), 24 h treatment",more than 50%
same,body weight (tolerability),[8],able to maintain normal body weight
same,combination effect on PHGDH inhibition (Combination Index),"[9]; PKUMDL-WQ-2101 kept at 25 μM, PKUMDL-WQ-2201 1 to 200 μM",synergistic interactions
same,combination effect on PHGDH inhibition (Combination Index),"[9]; PKUMDL-WQ-2202 kept at 25 μM, PKUMDL-WQ-2201 varied",antagonism
same,competition with cofactor NADH,"[9]; compound 50 μM, NADH 5 to 40 μM",did not bound in the cofactor site
same,IC50,"[9]; read-out: IC50, PHGDH enzyme inhibition, WT PHGDH",35.7 ± 8.6 µM
same,cytotoxic effects,[10],weak cytotoxic effects
same,fold more active in MDA-MB-468 and HCC70 than in ZR-75-1,[11],13- to 18 fold
same,EC50,[12],10 µM
same,EC50,[13],> 200 µM
same,bioactivity in the other three PHGDH non-amplified breast cancer cell lines,[14]; lines other than ZR-75-1,No bioactivities
same,EC50,"[14]; read-out: EC50 in PHGDH amplified breast cancer cells, serine-replete media",< 10 µM
same,tumor growth,[15],substantial inhibitory effects; also recorded: significantly suppressed the growth of tumors
same,EC50,[16],6.9 µM
CBR-5884,inhibition of growth of MDA-MB-468 cells,[17]; serine-deplete media,80% to 90%
same,inhibition of growth of MDA-MB-468 cells,[17]; serine-replete media,35% to 60%
same,stability in mouse plasma,[18],unstable in mouse plasma
